# According to paper PMC5400702 (European journal of nuclear medicine and molecular imaging, 2017):
# Where “and” joins values, the source holds several entries; their conditions need not be identical. Equal values may be shown once. Read-outs that look alike come from different tables or passages of the source.
# Columns and labels:
# α7 nAChRs [1] = target: T1, α7 nAChRs (Macaca mulatta, UniProt Q866A2); experiment: [18F]ASEM PET blocking scans with nicotine, varenicline and cold ASEM; settings: for receptor occupancy: Lassen plot
# T1 sequence (Q866A2 23-502): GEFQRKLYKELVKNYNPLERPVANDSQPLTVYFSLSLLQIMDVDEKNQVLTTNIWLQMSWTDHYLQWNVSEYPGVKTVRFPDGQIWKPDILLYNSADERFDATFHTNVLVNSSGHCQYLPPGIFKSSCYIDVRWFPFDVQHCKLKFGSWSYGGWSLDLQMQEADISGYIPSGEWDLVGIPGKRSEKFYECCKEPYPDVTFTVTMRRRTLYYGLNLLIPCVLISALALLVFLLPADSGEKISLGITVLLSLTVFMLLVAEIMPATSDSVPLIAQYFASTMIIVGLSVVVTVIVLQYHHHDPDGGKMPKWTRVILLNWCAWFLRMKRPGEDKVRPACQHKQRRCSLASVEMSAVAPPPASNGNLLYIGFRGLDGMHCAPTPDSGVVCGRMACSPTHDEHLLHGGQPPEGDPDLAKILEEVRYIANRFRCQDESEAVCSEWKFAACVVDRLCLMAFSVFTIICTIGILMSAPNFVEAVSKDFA
# α7 nAChRs [2] = target: T1, α7 nAChRs; type: in vivo; settings: 2TCM, rhesus monkey; for K1: average across all subjects and gray matter regions
# Plasma free fraction [3] = type: in vitro ADME, Macaca mulatta; settings: rhesus monkey plasma, ultrafiltration
# How it was run: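 Plasma from arterial samples of anesthetized rhesus monkeys during radiotracer PET scans was tested. Free fraction was measured by ultrafiltration in triplicate for each scan.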
# [4] = type: in vivo, Macaca mulatta; settings: arterial plasma, 120 min post-injection, averaged across subjects, rhesus monkey
# α7 nAChRs [5] = target: T2, α7 nAChRs (Homo sapiens, UniProt P36544); settings: two subjects, initial [18F]ASEM human study ref 11; cited from earlier work
# T2 sequence (P36544 23-502): as the sequence (Q866A2 23-502) above, with S171N, K186R, M373V, A376V counted along it
# α7 nAChRs [6] = target: T2, α7 nAChRs; experiment: [18F]ASEM PET imaging in human brain, kinetic modeling and test-retest; type: in vivo; settings: for K1 / VT / VT/fp: humans n=6; for VT TRV / VT/fp TRV: humans n=4
# [7] = Parent [18F]ASEM in human arterial plasma; type: in vivo; settings: for parent [18F]ASEM fraction of radioactivity in plasma: human arterial plasma
# How it was run: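 Six healthy volunteers (5 M, 1 F; 26–51 y) received 317±87 MBq radiotracer as a 1-min slow bolus into a forearm vein. Manual radial-artery samples were taken over 180 min post-injection. Plasma was analysed by HPLC for parent fraction, giving the metabolite-corrected arterial input function, expressed as SUV.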
# Plasma free fraction [8] = type: in vitro ADME, human
# α7 nAChRs [9] = settings: full agonist ref 16, 17; cited from earlier work
# [10] = 0.24 mg/kg nicotine, averaged across regions, one value per animal (two animals)
# [11] = 0.33 mg/kg varenicline, one value per animal (two animals)
compound,measurement,setting,value
O=S1(=O)c2cc(N3CCN4CCC3CC4)ccc2-c2cccc(F)c21 [ASEM],receptor occupancy,"α7 nAChRs [1]; 0.67 mg/kg cold ASEM, one animal",18.8% and 19%
same,receptor occupancy,"α7 nAChRs [1]; 1.24 mg/kg cold ASEM, two animals",36.7% and 40.2% and 37–40%
O=S1(=O)c2cc(N3CCN4CCC3CC4)ccc2-c2cccc([18F])c21 [[^18F]ASEM],K1,α7 nAChRs [2],0.59±0.14 mL/cm^3·min^−1
same,k2,α7 nAChRs [2],0.022 ± 0.010 min⁻¹
same,free fraction (fP) in plasma,Plasma free fraction [3],14.9±1.1%
same,parent fraction of total plasma radioactivity,[4],16%
same,test-retest variability of VT,α7 nAChRs [5],10.8±5.1%
same,K1,"α7 nAChRs [6]; 1TCM, Caudate",0.33±0.03 mL/cm^3 per min
same,VT,"α7 nAChRs [6]; 1TCM, Caudate",22.4±3.9 mL/cm^3
same,K1,"α7 nAChRs [6]; 1TCM, Cerebellum",0.36±0.08 mL/cm^3 per min
same,VT,"α7 nAChRs [6]; 1TCM, Cerebellum",20.0±3.2 mL/cm^3
same,K1,"α7 nAChRs [6]; 1TCM, Frontal Cortex",0.35±0.07 mL/cm^3 per min
same,VT,"α7 nAChRs [6]; 1TCM, Frontal Cortex",24.7±3.0 mL/cm^3
same,K1,"α7 nAChRs [6]; 1TCM, Hippocampus",0.26±0.04 mL/cm^3 per min
same,VT,"α7 nAChRs [6]; 1TCM, Hippocampus",21.7±2.3 mL/cm^3
same,K1,"α7 nAChRs [6]; 1TCM, Occipital Cortex",0.37±0.06 mL/cm^3 per min
same,VT,"α7 nAChRs [6]; 1TCM, Occipital Cortex",25.6±3.1 mL/cm^3
same,K1,"α7 nAChRs [6]; 1TCM, Putamen",0.39±0.10 mL/cm^3 per min
same,VT,"α7 nAChRs [6]; 1TCM, Putamen",25.8±3.6 mL/cm^3
same,VT,"α7 nAChRs [6]; 1TCM, Temporal Cortex",26.1±3.7 mL/cm^3
same,K1,"α7 nAChRs [6]; 1TCM, Thalamus",0.38±0.08 mL/cm^3 per min
same,VT,"α7 nAChRs [6]; 1TCM, Thalamus",26.6±3.3 mL/cm^3
same,underestimation of VT with truncated data,"α7 nAChRs [6]; 60 min of data vs 180 min, humans",7.4±5.1%
same,underestimation of VT with truncated data,"α7 nAChRs [6]; 90 min of data vs 180 min, humans",5.5±3.8%
same,underestimation of VT with truncated data,"α7 nAChRs [6]; 120 min of data vs 180 min, humans",4.2±2.6%
same,test-retest variability of VT,"α7 nAChRs [6]; MA1, 120 min of data, four human subjects, all regions",11.7±9.8%
same,VT TRV,"α7 nAChRs [6]; MA1, Caudate",12.5±8.1%
same,VT/fp TRV,"α7 nAChRs [6]; MA1, Caudate",6.8±7.4%
same,VT,"α7 nAChRs [6]; MA1, Caudate",21.6±2.6 mL/cm^3
same,VT/fp,"α7 nAChRs [6]; MA1, Caudate",288±72 mL/cm^3
same,VT TRV,"α7 nAChRs [6]; MA1, Cerebellum",13.4±7.6%
same,VT/fp TRV,"α7 nAChRs [6]; MA1, Cerebellum",7.8±6.2%
same,VT,"α7 nAChRs [6]; MA1, Cerebellum",19.6±2.5 mL/cm^3
same,VT/fp,"α7 nAChRs [6]; MA1, Cerebellum",259±57 mL/cm^3
same,VT TRV,"α7 nAChRs [6]; MA1, Frontal Cortex",11.0±11.4%
same,VT/fp TRV,"α7 nAChRs [6]; MA1, Frontal Cortex",10.2±7.7%
same,VT,"α7 nAChRs [6]; MA1, Frontal Cortex",24.6±2.7 mL/cm^3
same,VT/fp,"α7 nAChRs [6]; MA1, Frontal Cortex",326±66 mL/cm^3
same,VT TRV,"α7 nAChRs [6]; MA1, Hippocampus",10.9±8.4%
same,VT/fp TRV,"α7 nAChRs [6]; MA1, Hippocampus",8.0±7.8%
same,VT,"α7 nAChRs [6]; MA1, Hippocampus",21.7±2.1 mL/cm^3
same,VT/fp,"α7 nAChRs [6]; MA1, Hippocampus",287±58 mL/cm^3
same,VT TRV,"α7 nAChRs [6]; MA1, Occipital Cortex",10.5±10.5%
same,VT/fp TRV,"α7 nAChRs [6]; MA1, Occipital Cortex",9.9±8.4%
same,VT,"α7 nAChRs [6]; MA1, Occipital Cortex",25.7±2.7 mL/cm^3
same,VT/fp,"α7 nAChRs [6]; MA1, Occipital Cortex",339±70 mL/cm^3
same,VT TRV,"α7 nAChRs [6]; MA1, Putamen",12.0±8.1%
same,VT/fp TRV,"α7 nAChRs [6]; MA1, Putamen",7.8±7.5%
same,VT,"α7 nAChRs [6]; MA1, Putamen",25.4±3.0 mL/cm^3
same,VT/fp,"α7 nAChRs [6]; MA1, Putamen",335±66 mL/cm^3
same,VT TRV,"α7 nAChRs [6]; MA1, Temporal Cortex",11.8±10.1%
same,VT/fp TRV,"α7 nAChRs [6]; MA1, Temporal Cortex",9.1±7.8%
same,VT,"α7 nAChRs [6]; MA1, Temporal Cortex",25.8±3.2 mL/cm^3
same,VT/fp,"α7 nAChRs [6]; MA1, Temporal Cortex",342±75 mL/cm^3
same,VT TRV,"α7 nAChRs [6]; MA1, Thalamus",11.0±6.4%
same,VT/fp TRV,"α7 nAChRs [6]; MA1, Thalamus",6.9±7.8%
same,VT,"α7 nAChRs [6]; MA1, Thalamus",25.9±2.9 mL/cm^3
same,VT/fp,"α7 nAChRs [6]; MA1, Thalamus",343±75 mL/cm^3
same,test-retest variation of VT/fP,"α7 nAChRs [6]; MA1, four human subjects, all regions",9.3±7.3%
same,peak SUV in brain,α7 nAChRs [6]; human brain,3.0–4.5 SUV
same,time of peak radioactivity concentration in brain,"α7 nAChRs [6]; human brain, post-injection",20 to 30 min
same,pharmacological effects following administration,"α7 nAChRs [6]; humans, administered mass 132±185 ng",No detectable pharmacological effects
same,VT higher than previously reported values,"α7 nAChRs [6]; humans, compared with ref 11",roughly 15%
same,parent [18F]ASEM fraction of radioactivity in plasma,[7]; 60 min after injection,27.5±7.9%
same,parent [18F]ASEM fraction of radioactivity in plasma,[7]; 180 min post-injection,8.8±1.6%
same,time of peak of parent [18F]ASEM curve in arterial plasma,[7]; humans,1.25 min
same,SUV of parent [18F]ASEM curve in arterial plasma at end of scans,"[7]; humans, 180 min post-injection",0.47±0.08 SUV
same,peak SUV of parent [18F]ASEM curve in arterial plasma,"[7]; humans, at 1.25 min",4.4±1.2 SUV
same,test-retest variation of plasma free fraction (fP),Plasma free fraction [8]; four human subjects,−5.3±18.0%
same,fP,Plasma free fraction [8]; human plasma,7.7±1.3%
same,VND,"α7 nAChRs [1]; estimated from Lassen plots, one value per animal (two animals)",25.3 mL/cm^3 and 16.0 mL/cm^3
O=S1(=O)c2ccc([18F])cc2-c2ccc(N3CCN4CCC3CC4)cc21 [[^18F]DBT-10],K1,α7 nAChRs [2],0.66±0.11 mL/cm^3·min^−1
same,k2,α7 nAChRs [2],0.024 ± 0.010 min⁻¹
same,free fraction (fP) in plasma,Plasma free fraction [3],18.3±3.9%
same,parent fraction of total plasma radioactivity,[4],30%
CN1CCC[C@H]1c1cccnc1 [nicotine],change of [18F]ASEM VT,α7 nAChRs [1]; [10],−0.1±6.7% and 5.3±9.1%
same,change of [18F]ASEM VT/fP,α7 nAChRs [1]; [10],−7.2±6.2% and −3.0±8.4%
c1cnc2cc3c(cc2n1)[C@@H]1CNC[C@H]3C1 [varenicline],Ki,α7 nAChRs [9],322 nM
same,change of [18F]ASEM VT,α7 nAChRs [1]; [11],−2.6±6.2% and 5.2±16.9%
same,change of [18F]ASEM VT/fP,α7 nAChRs [1]; [11],−1.6±5.5% and −5.4±15.2%
